KCNQ1 act: potentiators or activators of human KCNQ1 potassium channel. B-score at 10 µM. CHO-K1 KCNQ1, thallium flux FluxOR fluorescence; active compounds read high. 310,000 compounds, 0.35% hits. AID 2648;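 active = fluorescence ratio B-score, a plate-corrected score, at least three library SD, with initial intensity B-score within 5 SD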
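Doses: Single concentration per compound, DMSO matched to controls | Test system: KCNQ1-transfected CHO-K1 cells | Timing: 90 min dye loading and 20 min compound exposure, both at room temperature | Measured by: Kinetic FluxOR thallium fluorescence, 10-s 1-Hz baseline, 110-s post-stimulus read | Medium: Assay buffer with matched DMSO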
Kir21 inh: inhibitors of mouse Kir2.1 inward-rectifier potassium channel. 310,000 compounds, 0.85% hits. B-score at 10 µM. AID 1672. HEK293-Kir2.1, FluxOR thallium flux fluorescence; active compounds read low;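 active = fluorescence ratio B-score at or below minus 3 SD of library scores, with starting-brightness B-score within 2 SD, cut at about -4.2 in these data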;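 note: channel flux triggered by added potassium and thallium sulfate stimulus; B-score of peak minus minimum fluorescence over baseline after thallium stimulus; more negative B-score means stronger Kir2.1 block with less thallium influx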
KCNK3 inh: human KCNK3 channel inhibition, primary screen | O14649 | AID 602410 | 340,000 compounds, 0.84% hits | CHO-KCNK3 thallium flux, FluxOR fluorescence; active compounds read low | B-score at 10 µM;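 active = B-score under library mean minus 4 SD, starting fluorescence ratio at most library mean plus 5 SD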;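 note: more negative B-score means stronger inhibition of thallium flux through KCNK3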
KCNQ1 block: blocks the human KCNQ1 potassium channel; 310,000 compounds, 1.3% hits; B-score at 10 µM; P51787; CHO-K1 KCNQ1, FluxOR thallium flux fluorescence; active compounds read high;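 active = compounds whose thallium flux B-score, printed positive for inhibition, exceeds three library SD while starting fluorescence stays within three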;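 note: channel opened by potassium depolarization with thallium stimulus after 20 min compound exposure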
KCNK9 inh-1: human KCNK9 channel inhibition | Q9NPC2 | HEK293 KCNK9, FluxOR thallium flux fluorescence; active compounds read low | B-score at 10 µM | 310,000 compounds, 1.2% hits;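 active = ratio B-score over 3 SD below the library mean, with starting fluorescence within 5 SD of its mean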;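 note: negative B-score means less thallium flux so channel inhibition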
hERG rescue: hERG (human) protection from proarrhythmic block | Q12809 | CHO-hERG, FluxOR thallium flux, dofetilide IC70 present | activation (rescue from dofetilide block), less the hit threshold, % at 10 µM | 310,000 compounds, 0.51% hits | AID 1511;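 active = activation above the mean of controls blocked by dofetilide plus 5 SD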;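 note: thallium influx through hERG after potassium depolarization seen as dye fluorescence rise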
hERG ctr: blocks human hERG, in counter-screen for Kir2.1 inhibitors; 320 compounds, 20% hits; inhibition, % at 10 µM; shares compounds with Kir21 inh; AID 2236; hERG-expressing cells, thallium flux;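 note: host cells are CHO cells stably expressing hERG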
KCNK9 inh-2: tests whether Kir2.1 inhibitors also affect human KCNK9; shares compounds with Kir21 inh; KCNK9-expressing cells, ion flux inhibition; inhibition, % at 10 µM; 320 compounds, 5% hits; AID 2329
Kir2-1 patch inh: blocks mouse Kir2.1 current in automated electrophysiology; shares compounds with Kir21 inh; Kir2.1 cells, automated patch-clamp current inhibition; inhibition, % at 25 µM; 320 compounds, 71% hits; AID 463252
Numbers without * were called inactive. An excerpt weighted towards active compounds, which were near 3.7% of everything screened. Unless noted, the rule behind the calls is not given here.

For CCN(CC(=O)Nc1ccc(C#N)c(Cl)c1)CC(=O)NC(C)(C)C the results were KCNQ1 act inactive, Kir21 inh -2.4, KCNK3 inh inactive, KCNQ1 block inactive, KCNK9 inh-1 inactive and hERG rescue -2.
O=C(c1ccc(F)cc1)C(Cc1ccccc1)N1CCCCC1 (centres undefined) was read as KCNQ1 act inactive, Kir21 inh 0.51, KCNK3 inh inactive, KCNQ1 block inactive, KCNK9 inh-1 inactive and hERG rescue -6.
For CC1N=C(c2ccccc2Cl)c2cc(Br)ccc2NC1=O (centres undefined) the results were KCNQ1 act inactive, Kir21 inh 1.5, KCNK3 inh inactive, KCNQ1 block inactive, KCNK9 inh-1 inactive and hERG rescue 7.6*.
For Cc1ccc(Cn2ccccc2=N)cc1 the results were KCNQ1 act inactive, Kir21 inh 1.4, KCNK3 inh inactive, KCNQ1 block inactive, KCNK9 inh-1 inactive and hERG rescue -7.
For CCOP(=S)(OCC)Oc1cc(C)nc(C(C)C)n1 the results were KCNK3 inh inactive.
For Cc1ncc2n1-c1ccc(Cl)cc1C(c1ccccc1F)=NC2 the results were KCNK3 inh inactive.
Screening COc1ccc(C(=O)C2CN(C)CC2c2ccc(Cl)cc2)cc1 (centres undefined) returned KCNQ1 act inactive, Kir21 inh -6.4*, KCNK3 inh inactive, KCNQ1 block inactive, KCNK9 inh-1 inactive, hERG rescue -20, hERG ctr 51%*, KCNK9 inh-2 inactive and Kir2-1 patch inh inactive.
For CCCCn1c(=O)c(C(=O)NCCc2ccccc2)c(O)c2ccccc21 the results were KCNQ1 act inactive, Kir21 inh 0.08, KCNK3 inh inactive, KCNQ1 block 7*, KCNK9 inh-1 inactive and hERG rescue -6.
Screening CC(C)(C)c1cc([N+](=O)[O-])cc(C(C)(C)C)c1O returned KCNQ1 act inactive, Kir21 inh -1.3, KCNQ1 block 6*, KCNK9 inh-1 inactive and hERG rescue -18.
`CCc1ccc(CNCCc2c[nH]c3ccccc23)cc1` gave KCNQ1 act inactive, Kir21 inh -15*, KCNK3 inh inactive, KCNQ1 block inactive, KCNK9 inh-1 inactive, hERG rescue -10, hERG ctr 53%*, KCNK9 inh-2 inactive and Kir2-1 patch inh 60%*.
CCOc1ccc(Cl)cc1CNCCc1ccc(F)cc1 was read as KCNQ1 act inactive, Kir21 inh -6.4*, KCNK3 inh inactive, KCNQ1 block inactive, KCNK9 inh-1 inactive, hERG rescue -17, hERG ctr inactive, KCNK9 inh-2 inactive and Kir2-1 patch inh 57%*.
COc1ccc(Cn2c(O)c(/C=N/NC(=O)c3ccccc3)c(=O)[nH]c2=O)cc1 was read as KCNQ1 act inactive, Kir21 inh -0.48, KCNK3 inh inactive, KCNQ1 block 7*, KCNK9 inh-1 inactive and hERG rescue -16.
Screening CCCC(=O)NC(Oc1ccc(OC)cc1)C(Cl)(Cl)Cl (centres undefined) returned KCNQ1 act inactive, Kir21 inh -5.7*, KCNK3 inh inactive, KCNQ1 block inactive, KCNK9 inh-1 inactive and hERG rescue -6.
`COC(=O)C1=C(c2cccc(OCc3ccccc3)c2)C[C@@H]2CC[C@H]1N2C(=O)NCc1cccc(C(F)(F)F)c1` gave KCNK3 inh inactive.
`CC1(C)C(=O)CCC2C1=CCC1C2CCC2(C)C(O)CCC12` (centres undefined) gave KCNK3 inh inactive.
Screening COc1ccc(CCNCc2cccn2C)cc1 returned KCNQ1 act inactive, Kir21 inh 0.51, KCNK3 inh inactive, KCNQ1 block inactive, KCNK9 inh-1 inactive and hERG rescue -6.
For O/N=C/c1c[nH]c2ccccc12 the results were KCNQ1 act inactive, Kir21 inh 0.01, KCNK3 inh inactive, KCNQ1 block inactive, KCNK9 inh-1 inactive and hERG rescue -9.
Screening N[C@@H](Cc1c[nH]c2ccccc12)c1nnc(SCc2ccccc2)o1 returned KCNQ1 act inactive, Kir21 inh -0.93, KCNK3 inh inactive, KCNQ1 block inactive, KCNK9 inh-1 inactive and hERG rescue -8.
`Oc1ccc(Cl)cc1` gave KCNK3 inh inactive.
`O=[N+]([O-])c1ccc(N2CCNCC2)cc1NCc1ccco1` gave KCNQ1 act inactive, Kir21 inh -4.4*, KCNK3 inh inactive, KCNQ1 block inactive, KCNK9 inh-1 inactive and hERG rescue -10.
`CCCCCSc1cc(OC)c(CCN)cc1OC` gave KCNQ1 act inactive, Kir21 inh -6.2*, KCNK3 inh inactive, KCNQ1 block 6*, KCNK9 inh-1 inactive, hERG rescue -12, hERG ctr inactive, KCNK9 inh-2 inactive and Kir2-1 patch inh 26%*.
For CCN(CC)C(=O)c1ccc(NC(=O)CCCSc2ccccc2)cc1 the results were KCNQ1 act inactive, Kir21 inh -0.27, KCNK3 inh inactive, KCNQ1 block inactive, KCNK9 inh-1 inactive and hERG rescue -15.
`O=c1c2cc(Br)ccc2[nH]c(=S)n1-c1ccccc1` gave KCNQ1 act inactive, Kir21 inh 0.41, KCNK3 inh inactive, KCNQ1 block inactive, KCNK9 inh-1 inactive and hERG rescue 37*.
Cc1cccc(CN2CCN(Cc3ccc(Cl)cc3)CC2)c1 was read as KCNQ1 act inactive, Kir21 inh -12*, KCNK3 inh inactive, KCNQ1 block inactive, KCNK9 inh-1 inactive and hERG rescue -11.
O=C(c1cccc(Cl)c1)C1CCCN(Cc2ccon2)C1 (centres undefined) was read as KCNQ1 act inactive, Kir21 inh 2.3, KCNK3 inh inactive, KCNQ1 block inactive, KCNK9 inh-1 inactive and hERG rescue -6.
For O=C1NC(=S)SC1=Cc1ccc(N(CCCl)CCCl)cc1 the results were KCNK3 inh inactive.
Screening COc1ccc2ccccc2c1CNCCc1ccccc1 returned KCNQ1 act inactive, Kir21 inh -8.9*, KCNK3 inh inactive, KCNQ1 block inactive, KCNK9 inh-1 inactive, hERG rescue -10, hERG ctr inactive, KCNK9 inh-2 inactive and Kir2-1 patch inh 29%*.
For COc1cc(OC)c(OC)cc1CNCCc1cccc(F)c1 the results were KCNQ1 act inactive, Kir21 inh -0.94, KCNK3 inh inactive, KCNQ1 block inactive, KCNK9 inh-1 inactive and hERG rescue -4.
